Consider 11 molecules from ChEMBL document CHEMBL4177655, “Synthesis and biological evaluation of Santacruzamate-A based analogues” (Bioorg Med Chem, 2017).

In test [1] the test system is HCT-116. Nature of the test: Antiproliferative activity against human HCT116 cells after 48 hrs by MTT assay. The conditions noted are these: HCT-116, 48 h. It counts as functional, cell-based.
Test [2] deals with HCT-116. Nature of the test: Antiproliferative activity against human HCT116 cells after 24 hrs by MTT assay. The test is classed as functional, cell-based. The conditions noted are these: HCT-116, 24 h. In general terms: Formazan colour is commonly taken as a measure of viable cells.
For test [3], the system named is HCT-116. Nature of the test: Antiproliferative activity against human HCT116 cells after 72 hrs by MTT assay. The test is classed as functional, cell-based. The conditions noted are these: HCT-116, 72 h.
Test [4] addresses T1, Histone deacetylase (Homo sapiens) (UniProt Q13547+O15379+Q9UBN7+Q92769+Q9UQL6+Q8WUI4+Q9BY41+Q96DB2+P56524+Q9UKV0+Q969S8). Nature of the test: Inhibition of HDAC in human HCT116 cells assessed as reduction in acetyl-histone-H3 levels at 10 uM after 24 hrs by Western blot analysis relative to control. It counts as cell-based. The procedure, abridged: (§1)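 HCT116 cells were treated 24 h at 10 µM, with DMSO vehicle as control. Total lysates (protein by Bradford against a BSA standard, ~30 µg loaded) were run on 15% SDS-PAGE under reducing conditions and transferred to nitrocellulose. Membranes were blocked in 5% milk, then probed with anti-acetyl-histone H3 or H4, with GAPDH as loading control. Detection by HRP secondary and ECL. Three experiments.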

Test [5] addresses T1, Histone deacetylase (Homo sapiens). Description: Inhibition of HDAC in human HCT116 cells assessed as reduction in acetyl-histone-H4 levels at 10 uM after 24 hrs by Western blot analysis relative to control. The test is classed as cell-based. Put shortly: as §1
For orientation: In western blotting, separated proteins are transferred to a membrane and probed.

Test [6] addresses T2, Histone deacetylase 8 (Homo sapiens) (UniProt Q9BY41).
T2 sequence (whole entry): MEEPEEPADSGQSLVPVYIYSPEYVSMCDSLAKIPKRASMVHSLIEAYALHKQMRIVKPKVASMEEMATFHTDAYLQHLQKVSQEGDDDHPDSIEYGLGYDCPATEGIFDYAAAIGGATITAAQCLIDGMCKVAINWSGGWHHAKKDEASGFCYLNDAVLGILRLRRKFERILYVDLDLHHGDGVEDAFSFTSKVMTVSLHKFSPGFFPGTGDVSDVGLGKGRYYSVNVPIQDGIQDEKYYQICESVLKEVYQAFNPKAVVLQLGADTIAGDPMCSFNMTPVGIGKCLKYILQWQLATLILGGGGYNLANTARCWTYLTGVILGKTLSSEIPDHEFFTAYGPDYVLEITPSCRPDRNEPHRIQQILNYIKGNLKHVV
Nature of the test: Inhibition of human full-length recombinant C-termianl His-tagged HDAC8 expressed in baculovirus infected Sf9 insect cells measured every 5 mins by fluorescence assay.

Test [7] deals with Histone deacetylase 1 (Homo sapiens) (UniProt Q13547). Nature of the test: Inhibition of full-length recombinant HDAC1 (unknown origin) expressed in baculovirus infected Sf9 insect cells preincubated for 16 hrs measured every 5 mins by fluorescence assay.
For test [8] the target is unchanged. Description: Inhibition of full-length recombinant HDAC1 (unknown origin) expressed in baculovirus infected Sf9 insect cells measured every 5 mins by fluorescence assay.
For test [9], the target named is Histone deacetylase 2 (Homo sapiens) (UniProt Q92769). Nature of the test: Inhibition of full-length human recombinant HDAC2 expressed in baculovirus infected Sf9 insect cells preincubated for 16 hrs measured every 5 mins by fluorescence assay.
In test [10] the target is T3, Protein deacetylase HDAC6 (Homo sapiens) (UniProt Q9UBN7).
T3 sequence (whole entry): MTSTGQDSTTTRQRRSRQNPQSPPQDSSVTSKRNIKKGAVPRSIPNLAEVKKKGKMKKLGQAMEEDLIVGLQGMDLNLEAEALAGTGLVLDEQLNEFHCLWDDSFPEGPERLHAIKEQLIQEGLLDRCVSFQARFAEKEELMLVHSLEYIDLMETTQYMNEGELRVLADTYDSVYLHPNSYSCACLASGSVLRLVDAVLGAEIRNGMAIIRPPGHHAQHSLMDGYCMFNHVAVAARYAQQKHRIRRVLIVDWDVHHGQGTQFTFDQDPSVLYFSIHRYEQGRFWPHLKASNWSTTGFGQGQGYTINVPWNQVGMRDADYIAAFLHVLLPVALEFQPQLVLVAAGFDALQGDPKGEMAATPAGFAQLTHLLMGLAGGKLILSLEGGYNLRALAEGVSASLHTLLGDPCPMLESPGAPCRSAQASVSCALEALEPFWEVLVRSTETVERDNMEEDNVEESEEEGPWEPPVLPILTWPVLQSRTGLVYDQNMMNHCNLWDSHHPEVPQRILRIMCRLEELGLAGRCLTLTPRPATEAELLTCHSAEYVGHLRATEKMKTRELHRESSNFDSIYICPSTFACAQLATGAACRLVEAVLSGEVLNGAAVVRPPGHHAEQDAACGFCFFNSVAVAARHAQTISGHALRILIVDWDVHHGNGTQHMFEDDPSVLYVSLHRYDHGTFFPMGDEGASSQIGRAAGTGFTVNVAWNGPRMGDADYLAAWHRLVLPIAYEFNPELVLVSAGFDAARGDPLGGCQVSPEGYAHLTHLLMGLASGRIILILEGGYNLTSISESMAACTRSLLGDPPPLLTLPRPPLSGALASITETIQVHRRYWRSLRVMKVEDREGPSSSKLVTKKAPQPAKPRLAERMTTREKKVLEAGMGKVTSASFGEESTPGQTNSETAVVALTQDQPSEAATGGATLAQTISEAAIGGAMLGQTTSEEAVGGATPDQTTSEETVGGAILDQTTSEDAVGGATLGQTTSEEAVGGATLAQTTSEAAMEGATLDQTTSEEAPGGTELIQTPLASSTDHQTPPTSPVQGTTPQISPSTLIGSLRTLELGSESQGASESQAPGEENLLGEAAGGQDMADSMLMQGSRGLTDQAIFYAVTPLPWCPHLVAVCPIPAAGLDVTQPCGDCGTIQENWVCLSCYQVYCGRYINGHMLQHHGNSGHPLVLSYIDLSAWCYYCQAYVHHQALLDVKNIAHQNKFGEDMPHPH
Description: Inhibition of full-length recombinant HDAC6 (unknown origin) expressed in baculovirus infected Sf9 insect cells measured every 5 mins by fluorescence assay.

For test [11], the target named is T4, Histone deacetylase 3/Nuclear receptor corepressor 2 (HDAC3/NCoR2) (Homo sapiens) (UniProt O15379+Q9Y618). Nature of the test: Inhibition of human full length C-terminal His-tagged HDAC3/N-terminal GST-tagged human NCOR2 (395 to 489 residues) co-expressed in baculovirus infected Sf9 insect cells preincubated for 16 hrs measured every 5 mins by fluorescence assay.

Test [12] has as its target T4, Histone deacetylase 3/Nuclear receptor corepressor 2 (HDAC3/NCoR2) (Homo sapiens). Description: Inhibition of human full length C-terminal His-tagged HDAC3/N-terminal GST-tagged human NCOR2 (395 to 489 residues) co-expressed in baculovirus infected Sf9 insect cells measured every 5 mins by fluorescence assay.

The source made the active and inactive calls. No cut-off for these calls is given here.

Sequence of Histone deacetylase 1 (Homo sapiens) (Q13547 whole entry): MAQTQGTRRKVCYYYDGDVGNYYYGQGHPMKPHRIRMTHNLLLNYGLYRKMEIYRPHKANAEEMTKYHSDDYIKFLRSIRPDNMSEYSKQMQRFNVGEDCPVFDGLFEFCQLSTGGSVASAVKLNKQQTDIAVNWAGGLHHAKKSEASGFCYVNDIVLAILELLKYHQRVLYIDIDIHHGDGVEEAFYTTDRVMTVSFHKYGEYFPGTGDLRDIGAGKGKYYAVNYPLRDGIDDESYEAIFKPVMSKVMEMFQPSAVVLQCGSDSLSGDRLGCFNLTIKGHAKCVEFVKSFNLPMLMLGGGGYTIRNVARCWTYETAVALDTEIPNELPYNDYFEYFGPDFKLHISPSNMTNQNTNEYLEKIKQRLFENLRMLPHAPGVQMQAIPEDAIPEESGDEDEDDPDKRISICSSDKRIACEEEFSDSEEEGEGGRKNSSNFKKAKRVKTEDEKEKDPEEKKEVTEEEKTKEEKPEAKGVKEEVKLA
Sequence of Histone deacetylase 2 (Homo sapiens) (Q92769 whole entry): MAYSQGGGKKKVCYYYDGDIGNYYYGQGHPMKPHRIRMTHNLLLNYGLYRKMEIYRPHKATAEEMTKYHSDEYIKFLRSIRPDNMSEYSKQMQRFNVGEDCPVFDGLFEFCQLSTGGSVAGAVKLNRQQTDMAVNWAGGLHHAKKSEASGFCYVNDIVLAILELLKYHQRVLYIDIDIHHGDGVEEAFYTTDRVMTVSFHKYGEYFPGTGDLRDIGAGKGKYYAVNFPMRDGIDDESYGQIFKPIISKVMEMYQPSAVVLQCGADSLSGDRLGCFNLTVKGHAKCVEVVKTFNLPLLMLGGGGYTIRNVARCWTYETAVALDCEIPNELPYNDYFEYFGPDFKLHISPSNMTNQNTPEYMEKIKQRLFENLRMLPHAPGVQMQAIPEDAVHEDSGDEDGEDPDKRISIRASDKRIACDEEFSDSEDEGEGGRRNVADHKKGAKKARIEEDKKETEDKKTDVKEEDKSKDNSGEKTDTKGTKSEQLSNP

With `CCOC(=O)NCCCC(=O)NCCc1cccc(F)c1`, the values for the IC50 in the test with HCT-116 [1], in the test with HCT-116 [2] and with HCT-116 [3] were 0.825 µM, greater than 50 µM and 5 to 10 µM, respectively.
In turn, `O=C(CCCNC(=O)C(=O)O)NCCc1c[nH]c2ccccc12` returned an IC50 in the test with HCT-116 [2] of less than 50 µM.
For `CCOC(=O)NCCCC(=O)NCCCc1ccccc1`, the IC50 in the test with HCT-116 [1], in the test with HCT-116 [2] and in the test with HCT-116 [3] was greater than 50 µM each time.
On to `O=C(CCCNC(=O)C(=O)O)NCCCc1ccccc1`, for which the IC50 in the test on HCT-116 [2] is greater than 50 µM.
On to `O=C(CCCNC(=O)C(=O)O)NCCc1cccc(F)c1`, for which, in the test on HCT-116 [2], the IC50 is greater than 50 µM.
For `O=C(CCCNC(=O)C(=O)O)Nc1ccccc1`, the inhibition entry in test [4] and in test [5] was “inactive” each time. The IC50 in the test with HCT-116 [1] is greater than 50 µM; with HCT-116 [2], 0.814 µM.
As for `O=C(CCCNC(=O)C(=O)O)NCCc1cccc(O)c1`, the IC50 in the test on HCT-116 [1] and in the test on HCT-116 [2] was greater than 50 µM throughout.
As to `O=C(CCCNC(=O)C(=O)O)NCCc1ccccc1`, the IC50 with HCT-116 [1] and in the test with HCT-116 [2] was greater than 50 µM each time.
As to `CCOC(=O)NCCCC(=O)NCCc1cccc(O)c1`, the inhibition entry in [4], in [6], in test [5], in test [7], in test [8] and in [9] was “inactive” throughout. Besides, the inhibition entry in test [10], in [11] and in test [12] was “inactive” throughout. For the same molecule, the IC50 in the test on HCT-116 [1] was 0.476 µM; with HCT-116 [2] it was greater than 50 µM; with HCT-116 [3] it was 1 to 5 µM.
`CCOC(=O)NCCCC(=O)NCCc1ccccc1`: the inhibition result in [6], in test [7], in test [8], in test [9], in test [10] and in [11] was “inactive” each time. In test [12], the inhibition entry was “inactive”. Moreover, the IC50 in the test on HCT-116 [1], in the test with HCT-116 [2] and in the test on HCT-116 [3] was greater than 50 µM throughout.
For the molecule `CCOC(=O)NCCCC(=O)NCc1ccccc1`, the IC50 is greater than 50 µM in the test on HCT-116 [2] and 0.615 µM with HCT-116 [3].

A word on the IC50: it is the concentration needed to halve the response being measured. Read a high IC50 as weaker potency in that assay.
